Measurements reported in ChEMBL document CHEMBL1156296, “Development of novel, highly potent inhibitors of V-RAF murine sarcoma viral oncogene homologue B1 (BRAF): increasing cellular potency through optimization of a distal heteroaromatic group” (J Med Chem, 2010).

Assays:
[1] = target: T1, Serine/threonine-protein kinase B-raf (Homo sapiens, UniProt P15056, V600E); experiment: Inhibition of BRAF V600E mutant ERK phosphorylation in human WM266.4 cells; type: cell-based
Procedure, shortened: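 WM266.4 melanoma cells, which carry mutant V600E BRAF, exposed to inhibitor for 6 h. ERK phosphorylation (pERK) measured and IC50 derived. Run in triplicate, with a few compounds measured once.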

[2] = target: T1, Serine/threonine-protein kinase B-raf; experiment: Inhibition of human BRAF V600E mutant expressed in baculovirus system
Procedure, shortened: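 Isolated purified V600E BRAF kinase with a 45 min incubation. Enzyme inhibition measured and IC50 derived. Run in triplicate, with one compound measured once.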

[3] = Growth inhibition of human WM266.4 cells expressing BRAF V600E mutant after 5 days by SRB assay; type: functional; conditions: WM 266-4, 120 h
[4] = Tmax in BALB/cAnNCrl mouse at 10 mg/kg, po; type: ADME, organism-based; set-up: dose 10 mg/kg, route oral; conditions: in vivo
Procedure, shortened: (§1)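 Female BALB/cAnNCrl mice, at least 6 weeks old, dosed once by oral gavage at 10 mL/kg in DMSO/water 1:19 v/v. Blood was taken at six or eight time points from 15 min to 18 or 24 h, three mice per time point, by terminal cardiac puncture under halothane or isoflurane into heparinized syringes. Plasma was snap frozen and stored at -70 °C.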

[5] = Half life in BALB/cAnNCrl mouse at 10 mg/kg, po; type: ADME, organism-based; set-up: dose 10 mg/kg, route oral; conditions: in vivo; procedure, shortened: as §1
[6] = Oral bioavailability in BALB/cAnNCrl mouse at 10 mg/kg; type: ADME, organism-based; conditions: in vivo
Procedure, shortened: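 Female BALB/cAnNCrl mice, at least 6 weeks old. The oral arm was gavage at 10 mL/kg in DMSO/water 1:19. The iv arm was 2 mg/kg (~4 μmol/kg) at 10 mL/kg in DMSO/Tween-20/water 10:1:89, sampled at seven or eight points from 5 min to 18 or 24 h. Three mice per time point, terminal cardiac blood, plasma.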

[7] = Cmax in BALB/cAnNCrl mouse at 10 mg/kg, po; type: ADME, organism-based; set-up: dose 10 mg/kg, route oral; conditions: in vivo; procedure, shortened: as §1
[8] = Growth inhibition of wild type human WM1361 cells after 5 days by SRB assay; conditions: WM1361, 120 h
[9] = Selectivity ratio of GI50 for human WM266.4 cells expressing BRAF V600E mutant to GI50 for human WM1361 cells

T1 sequence (P15056 2-766 V600E limits assumed): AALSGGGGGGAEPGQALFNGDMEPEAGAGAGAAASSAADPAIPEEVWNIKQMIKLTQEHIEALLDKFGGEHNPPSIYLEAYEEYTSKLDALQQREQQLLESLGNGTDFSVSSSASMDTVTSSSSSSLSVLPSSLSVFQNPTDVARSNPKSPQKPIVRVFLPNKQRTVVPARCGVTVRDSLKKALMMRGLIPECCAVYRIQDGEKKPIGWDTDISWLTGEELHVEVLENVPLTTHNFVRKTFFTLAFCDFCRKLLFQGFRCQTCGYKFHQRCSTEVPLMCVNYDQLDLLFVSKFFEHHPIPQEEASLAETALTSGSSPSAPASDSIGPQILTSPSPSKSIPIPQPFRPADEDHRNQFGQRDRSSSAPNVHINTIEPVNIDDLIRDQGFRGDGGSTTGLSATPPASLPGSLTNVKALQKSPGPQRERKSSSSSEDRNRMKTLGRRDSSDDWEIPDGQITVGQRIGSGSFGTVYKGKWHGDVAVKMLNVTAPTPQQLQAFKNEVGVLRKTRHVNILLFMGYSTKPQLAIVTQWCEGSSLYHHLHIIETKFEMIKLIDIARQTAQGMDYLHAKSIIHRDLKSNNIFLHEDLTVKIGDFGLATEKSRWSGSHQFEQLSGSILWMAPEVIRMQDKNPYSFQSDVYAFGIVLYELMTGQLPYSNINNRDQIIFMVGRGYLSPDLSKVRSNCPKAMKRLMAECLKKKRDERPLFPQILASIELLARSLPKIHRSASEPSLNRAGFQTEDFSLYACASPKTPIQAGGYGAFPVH

## CC(C)(C)c1cc(NC(=O)Nc2ccc(Oc3ccnc4[nH]c(=O)[nH]c34)cc2)n(-c2ccc(F)cc2)n1
[1]
  IC50: 411 nM
[2]
  IC50: 124 nM
[3]
  GI50: 540 nM

## Cn1c(=O)[nH]c2nccc(Oc3ccc(NC(=O)Nc4cc(C(C)(C)C)nn4-c4cccnc4)cc3)c21
[1]
  IC50: 830 nM
[2]
  IC50: 390 nM
[3]
  GI50: 590 nM

## Cc1ccc(-n2nc(C(C)(C)C)cc2NC(=O)Nc2ccc(Oc3ccnc4[nH]c(=O)n(C)c34)cc2)cc1
[1]
  IC50: 90 nM
[4]
  Tmax: 1 h
[5]
  half-life: 3.4 h
[2]
  IC50: 202 nM
[6]
  bioavailability: 34%
[3]
  GI50: 66 nM
[7]
  Cmax: 39.6 µM

## CCCn1nc(C(C)(C)C)cc1NC(=O)Nc1ccc(Oc2ccnc3[nH]c(=O)[nH]c23)cc1
[1]
  IC50: 10800 nM
[2]
  IC50: 83 nM
[3]
  GI50: 9500 nM

## CC(C)(C)c1cc(NC(=O)Nc2ccc(Oc3ccnc4[nH]c(=O)[nH]c34)cc2)n(C(C)(C)C)n1
[1]
  IC50: 33000 nM
[2]
  IC50: 1190 nM
[3]
  GI50: 26000 nM

## CC(C)(C)c1csc(NC(=O)Nc2ccc(Oc3ccnc4[nH]c(=O)[nH]c34)cc2)n1
[2]
  IC50: 7800 nM
[3]
  GI50: 10400 nM

## O=C(Nc1ccc(Oc2ccnc3[nH]c(=O)[nH]c23)cc1)Nc1nnc(C2CCCO2)s1 (stereo not given)
[1]
  IC50: 58000 nM
[2]
  IC50: 170 nM
[3]
  GI50: 48900 nM

## CC(C)(C)c1cc(NC(=O)Nc2ccc(Oc3ccnc4[nH]c(=O)[nH]c34)cc2)n(-c2ccccn2)n1
[1]
  IC50: 6400 nM
[2]
  IC50: 210 nM
[3]
  GI50: 3400 nM

## CC(C)(C)c1cc(NC(=O)Nc2ccc(Oc3ccnc4[nH]c(=O)[nH]c34)cc2)n(-c2ccc(F)cc2F)n1
[1]
  IC50: 1190 nM
[2]
  IC50: 104 nM
[3]
  GI50: 1230 nM

## Cn1nc(C(C)(C)C)cc1NC(=O)Nc1ccc(Oc2ccnc3[nH]c(=O)[nH]c23)cc1
[1]
  IC50: 28000 nM
[2]
  IC50: 33 nM
[3]
  GI50: 12900 nM

## CC(C)(C)c1cc(NC(=O)Nc2ccc(Oc3ccnc4[nH]c(=O)[nH]c34)c3ccccc23)n(-c2ccc(F)cc2)n1
[1]
  IC50: 203 nM
[2]
  IC50: 240 nM
[3]
  GI50: 20 nM

## CC(C)(C)c1cc(NC(=O)Nc2ccc(Oc3ccnc4[nH]c(=O)[nH]c34)cc2F)n(-c2ccccc2)n1
[8]
  GI50: 660 nM
[1]
  IC50: 135 nM
[4]
  Tmax: 0.25 h
[5]
  half-life: 2.8 h
[2]
  IC50: 75 nM
[6]
  bioavailability: 24%
[3]
  GI50: 39 nM
[9]
  fold change (FC): 17
[7]
  Cmax: 15 µM

## CC(C)(C)c1cc(NC(=O)Nc2ccc(Sc3ccnc4[nH]c(=O)[nH]c34)cc2)n(-c2ccccc2)n1
[1]
  IC50: 70 nM
[2]
  IC50: 215 nM
[3]
  GI50: 12 nM

## Cc1ccc(-n2nc(C(C)(C)C)cc2NC(=O)Nc2ccc(Sc3ccnc4[nH]c(=O)[nH]c34)cc2)cc1
[1]
  IC50: 234 nM
[2]
  IC50: 2200 nM
[3]
  GI50: 259 nM

## CC(C)(C)c1cc(NC(=O)Nc2ccc(Oc3ccnc4[nH]c(=O)[nH]c34)cc2)n(Cc2ccccc2)n1
[1]
  IC50: 13400 nM
[2]
  IC50: 147 nM
[3]
  GI50: 10100 nM

## Cc1ccc(-n2nc(C(C)(C)C)cc2NC(=O)Nc2ccc(Oc3ccnc4[nH]c(=O)[nH]c34)c3ccccc23)cc1
[1]
  IC50: 14 nM
[2]
  IC50: 670 nM
[3]
  GI50: 31 nM

## Cn1c(=O)[nH]c2nccc(Oc3ccc(NC(=O)Nc4cc(C(C)(C)C)nn4-c4ccc(F)cc4)c4ccccc34)c21
[1]
  IC50: 35 nM
[2]
  IC50: 313 nM
[3]
  GI50: 47 nM

## Cn1c(=O)[nH]c2nccc(Oc3ccc(NC(=O)Nc4cc(C(C)(C)C)nn4-c4cccnc4)c4ccccc34)c21
[1]
  IC50: 100 nM
[4]
  Tmax: 0.5 h
[5]
  half-life: 0.8 h
[2]
  IC50: 790 nM
[6]
  bioavailability: 5%
[3]
  GI50: 69 nM
[7]
  Cmax: 4.21 µM

## Cn1c(=O)[nH]c2c(Oc3ccc(NC(=O)Nc4cc(C(C)(C)C)nn4-c4ccccc4)c4ccccc34)ccnc21
[1]
  IC50: 27 nM
[2]
  IC50: 6900 nM
[3]
  GI50: 167 nM

## Cc1ccc(-n2nc(C(C)(C)C)cc2NC(=O)Nc2ccc(Oc3ccnc4c3[nH]c(=O)n4C)c3ccccc23)cc1
[1]
  IC50: 70 nM
[2]
  IC50: 6300 nM
[3]
  GI50: 1090 nM

## Cn1nc(C(C)(C)C)cc1NC(=O)Nc1ccc(Oc2ccnc3c2[nH]c(=O)n3C)c2ccccc12
[1]
  IC50: 470 nM
[2]
  IC50: 197 nM
[3]
  GI50: 470 nM

## Cc1ccc(-n2nc(C(C)(C)C)cc2NC(=O)Nc2ccc(Oc3ccnc4c3[nH]c(=O)n4C)cc2)cc1
[1]
  IC50: 54 nM
[4]
  Tmax: 1 h
[5]
  half-life: 3.4 h
[2]
  IC50: 1190 nM
[6]
  bioavailability: 30%
[3]
  GI50: 27 nM
[7]
  Cmax: 22.7 µM

## Cc1ccc(-n2nc(C(C)(C)C)cc2NC(=O)Nc2ccc(Oc3ccnc4c3n(C)c(=O)n4C)cc2)cc1
[1]
  IC50: 190 nM
[2]
  IC50: 1800 nM
[3]
  GI50: 210 nM

## Cn1nc(C(C)(C)C)cc1NC(=O)Nc1ccc(Oc2ccnc3[nH]c(=O)[nH]c23)c2ccccc12
[1]
  IC50: 2300 nM
[2]
  IC50: 11 nM
[3]
  GI50: 670 nM

## Cc1ccc(-n2nc(C(C)(C)C)cc2NC(=O)Nc2ccc(Oc3ccnc4[nH]c(=O)[nH]c34)cc2F)cc1
[8]
  GI50: 790 nM
[1]
  IC50: 40 nM
[4]
  Tmax: 1.5 h
[5]
  half-life: 5.3 h
[2]
  IC50: 110 nM
[6]
  bioavailability: 7%
[3]
  GI50: 46 nM
[9]
  fold change (FC): 17
[7]
  Cmax: 7.42 µM

## Cc1ccc(-n2nc(C(C)(C)C)cc2NC(=O)Nc2ccc(Oc3ccnc4c3[nH]c(=O)n4C)cc2F)cn1
[1]
  IC50: 62 nM
[4]
  Tmax: 0.25 h
[5]
  half-life: 12.6 h
[2]
  IC50: 530 nM
[6]
  bioavailability: 17%
[3]
  GI50: 240 nM
[7]
  Cmax: 18 µM

## Cn1c(=O)n(C)c2c(Oc3ccc(NC(=O)Nc4cc(C(C)(C)C)nn4-c4ccccc4)c(F)c3)ccnc21
[1]
  IC50: 122 nM
[4]
  Tmax: 0.5 h
[5]
  half-life: 2.1 h
[2]
  IC50: 1090 nM
[6]
  bioavailability: 59%
[3]
  GI50: 33 nM
[7]
  Cmax: 4.44 µM

## CC(C)(C)c1cc(NC(=O)Nc2ccc(Oc3ccnc4[nH]c(=O)[nH]c34)cc2)n(-c2ccc(Cl)cc2)n1
[1]
  IC50: 350 nM
[2]
  IC50: 140 nM
[3]
  GI50: 530 nM

## Cc1cc(NC(=O)Nc2ccc(Oc3ccnc4[nH]c(=O)[nH]c34)cc2)n(-c2ccc(Cl)cc2)n1
[1]
  IC50: 70000 nM
[2]
  IC50: 290 nM
[3]
  GI50: 21000 nM

## CC(C)(C)c1cc(NC(=O)Nc2ccc(Oc3ccnc4[nH]c(=O)[nH]c34)cc2)n(-c2ccccc2)n1
[8]
  GI50: 3200 nM
[1]
  IC50: 620 nM
[2]
  IC50: 94 nM
[3]
  GI50: 390 nM
[9]
  fold change (FC): 8

## CC(C)c1cc(NC(=O)Nc2ccc(Oc3ccnc4[nH]c(=O)[nH]c34)cc2)n(-c2ccccc2)n1
[1]
  IC50: 1970 nM
[2]
  IC50: 42 nM
[3]
  GI50: 1170 nM

## Cc1ccc(-n2nc(C(C)(C)C)cc2NC(=O)Nc2ccc(Oc3ccnc4c3n(C)c(=O)n4C)cc2F)cc1
[1]
  IC50: 52 nM
[4]
  Tmax: 0.5 h
[5]
  half-life: 9.4 h
[2]
  IC50: 1130 nM
[6]
  bioavailability: 31%
[3]
  GI50: 320 nM
[7]
  Cmax: 8.12 µM

## CSc1cc(Oc2ccnc3[nH]c(=O)[nH]c23)ccc1NC(=O)Nc1cc(C(C)(C)C)nn1-c1ccc(C)cc1
[1]
  IC50: 56 nM
[2]
  IC50: 76 nM
[3]
  GI50: 16 nM

## Cn1nc(C(C)(C)C)cc1NC(=O)Nc1ccc(Oc2ccnc3c2[nH]c(=O)n3C)cc1
[1]
  IC50: 2900 nM
[2]
  IC50: 258 nM
[3]
  GI50: 1920 nM

## Cn1c(=O)[nH]c2c(Oc3ccc(NC(=O)Nc4cc(C(C)(C)C)nn4-c4ccccc4)cc3)ccnc21
[1]
  IC50: 130 nM
[2]
  IC50: 880 nM
[3]
  GI50: 61 nM

## Cc1ccc(-n2nc(C(F)(F)F)cc2NC(=O)Nc2ccc(Oc3ccnc4[nH]c(=O)n(C)c34)cc2)cc1
[1]
  IC50: 3200 nM
[2]
  IC50: 176 nM
[3]
  GI50: 1890 nM

## Cn1c(=O)[nH]c2nccc(Oc3ccc(NC(=O)Nc4cc(C5CC5)nn4-c4ccccc4)cc3)c21
[1]
  IC50: 18200 nM
[2]
  IC50: 143 nM
[3]
  GI50: 3700 nM

## Cn1c(=O)[nH]c2nccc(Oc3ccc(NC(=O)Nc4cc(C(C)(C)C)nn4-c4ccccc4)cc3)c21
[1]
  IC50: 164 nM
[2]
  IC50: 215 nM
[3]
  GI50: 145 nM

## Cn1nc(C(C)(C)C)cc1NC(=O)Nc1ccc(Oc2ccnc3[nH]c(=O)n(C)c23)cc1
[1]
  IC50: 14100 nM
[2]
  IC50: 84 nM
[3]
  GI50: 4200 nM

## Cn1c(=O)[nH]c2nccc(Oc3ccc(NC(=O)Nc4cc(C(C)(C)C)nn4-c4ccc(F)cc4)cc3)c21
[1]
  IC50: 1360 nM
[2]
  IC50: 135 nM
[3]
  GI50: 497 nM

## CC(C)(C)c1cc(NC(=O)Nc2ccc(Oc3ccnc4[nH]c(=O)[nH]c34)c3ccccc23)n(-c2ccccc2)n1
[1]
  IC50: 35 nM
[2]
  IC50: 510 nM
[3]
  GI50: 34 nM

## Cn1nc(C(C)(C)C)cc1NC(=O)Nc1ccc(Oc2ccnc3[nH]c(=O)n(C)c23)c2ccccc12
[1]
  IC50: 383 nM
[2]
  IC50: 99 nM
[3]
  GI50: 161 nM

## CNC(=O)c1cc(Oc2ccc(NC(=O)Nc3ccc(Cl)c(C(F)(F)F)c3)cc2)ccn1 [SORAFENIB]
[8]
  GI50: 4500 nM
[9]
  fold change (FC): 1
